Measurements published in ChEMBL document CHEMBL1123026, “Preparation and antiarthritic and analgesic activity of 4,5-diaryl-2-(substituted thio)-1H-imidazoles and their sulfoxides and sulfones” (1985).

Assays:
Type in all cases: functional
Rattus norvegicus [1] = assay: Effective dose determined against rat adjuvant arthritis after peroral administration; conditions: po
How it was run: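 Male Lewis rats (130-150 g) given 0.1 mL Mycobacterium butyricum adjuvant (5 mg/mL in mineral oil) s.c. into the right hind paw; arthritis developed for 2 weeks. Groups of 10 matched for severity were dosed orally by gavage in PVA-acacia vehicle (10 mL/kg) for 7 days. Uninjected left paw volume was measured the day after the last dose. Percent decrease was calculated vs arthritic and nonarthritic controls. ED50 was read from a visually fitted semilog dose-response line.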

Mus musculus [2] = assay: Effective dose determined by mouse phenyl-p-benzoquinone writhing (PQW) assay after peroral administration; conditions: po
How it was run: (§1)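 Fasted (17-21 h) female white mice, 5-20 per double-blind test, dosed orally with compound suspended in 1% methylcellulose. 0.20 mL aqueous 0.01% phenyl-p-benzoquinone given i.p. 6 min before a 10-min observation for stretching/writhing. ED50 (dose protecting 50% of mice) calculated by the moving-average method.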

Rattus norvegicus [3] = assay: Decrease in paw volume by the effect of compound at a dose of 75 mg/kg
How it was run: (§2)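 Male Lewis rats (130-150 g) got 0.1 mL adjuvant (heat-killed Mycobacterium butyricum, 5 mg/mL in mineral oil) subplantar in the right hind paw and were left 2 weeks. Groups of 10 matched for severity were dosed orally by gavage (PVA-acacia vehicle, 10 mL/kg) for 7 days. Uninjected left hind paw volume was read the next day. % decrease = (arthritic control − treated)/(arthritic − nonarthritic control) × 100; Student's t-test.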

Mus musculus [4] = assay: Effective dose by mouse phenyl-p-benzoquinone writhing (PQW)assay after peroral administration; highest dose was tested; conditions: po; how it was run: as §1
Rattus norvegicus [5] = assay: Decrease in paw volume by the effect of compound at a dose of 100 mg/kg; how it was run: as §2
Rattus norvegicus [6] = assay: Decrease in paw volume was evaluated at dose 1 mg/kg; how it was run: as §2
Rattus norvegicus [7] = assay: Decrease in paw volume was evaluated at dose 30 mg/kg; how it was run: as §2
Rattus norvegicus [8] = assay: Decrease in paw volume by the effect of compound at a dose of 50 mg/kg; how it was run: as §2
Rattus norvegicus [9] = assay: Decrease in paw volume was evaluated at dose 9 mg/kg; how it was run: as §2
Rattus norvegicus [10] = assay: Decrease in paw volume was evaluated at dose 25 mg/kg; how it was run: as §2

CSc1nc(-c2ccc(F)cc2)c(-c2ccc(F)cc2)[nH]1 was tested, and the ED50 (Rattus norvegicus [1]) was 4 mg/kg and the ED50 (Mus musculus [2]) was > 130 mg/kg.

With CS(=O)(=O)c1nc(-c2cccc(F)c2)c(-c2ccccc2)[nH]1 the Decrease (Rattus norvegicus [3]) was 32% and the ED50 (Mus musculus [2]) was > 130 mg/kg.

For Fc1ccc(-c2nc(SC(F)(F)C(F)F)[nH]c2-c2ccc(F)cc2)cc1, the ED50 (Rattus norvegicus [1]) was 0.05 mg/kg and the ED50 (Mus musculus [2]) was > 81 mg/kg.

In the case of COc1ccc(-c2nc([S+]([O-])CC(F)(F)F)[nH]c2-c2ccc(OC)cc2)cc1 (configuration not stated), the ED50 (Rattus norvegicus [1]) is reported as 11 mg/kg.

COc1ccc(-c2nc(SCC(F)(F)F)[nH]c2-c2ccc(OC)cc2)cc1 was tested, and the ED50 (Rattus norvegicus [1]) was 35 mg/kg and the ED50 (Mus musculus [2]) was > 135 mg/kg.

In the case of CS(=O)(=O)c1nc(-c2ccc(Cl)cc2)c(-c2ccc(F)cc2)[nH]1, the ED50 (Mus musculus [2]) is reported as > 130 mg/kg.

CSc1ccc(-c2[nH]c(SC(F)(F)C(F)F)nc2-c2ccc(F)cc2)cc1 was tested, and the ED50 (Rattus norvegicus [1]) was 1.6 mg/kg and the ED50 (Mus musculus [2]) was > 108 mg/kg.

FC(F)C(F)(F)Sc1nc(-c2ccccc2)c(-c2ccccc2)[nH]1 gave an ED50 (Mus musculus [4]) of 81 mg/kg and an ED50 (Rattus norvegicus [1]) of 1.2 mg/kg.

In the case of CSc1nc(-c2ccc(F)cc2)c(-c2ccc(C(F)(F)F)cc2)[nH]1, the ED50 (Mus musculus [2]) is reported as > 130 mg/kg.

For FC(F)(F)Sc1nc(-c2ccc(Cl)c(Cl)c2)c(-c2ccccc2)[nH]1, the ED50 (Mus musculus [2]) was > 130 mg/kg.

CCCCS(=O)(=O)c1nc(-c2ccccc2)c(-c2ccccc2)[nH]1 was tested, and the ED50 (Rattus norvegicus [1]) was > 100 mg/kg and the ED50 (Mus musculus [2]) was > 130 mg/kg.

For FC(F)C(F)(F)Sc1nc(-c2ccc(Cl)c(Cl)c2)c(-c2ccccc2)[nH]1, the ED50 (Mus musculus [2]) was > 130 mg/kg.

For CS(=O)(=O)c1nc(-c2ccc(Cl)cc2)c(-c2ccc(C(F)(F)F)cc2)[nH]1, the ED50 (Mus musculus [2]) was > 135 mg/kg.

For CSc1nc(-c2ccc(Cl)cc2)c(-c2ccc(C(F)(F)F)cc2)[nH]1, the ED50 (Mus musculus [2]) was > 130 mg/kg.

In the case of FC(F)(F)C(F)(F)CSc1nc(-c2ccccc2)c(-c2ccccc2)[nH]1, the ED50 (Mus musculus [2]) is reported as > 135 mg/kg.

CCCS(=O)(=O)c1nc(-c2ccccc2)c(-c2ccccc2)[nH]1 was tested, and the Decrease (Rattus norvegicus [5]) was 26% and the ED50 (Mus musculus [2]) was > 130 mg/kg.

With FC(F)C(F)(F)Sc1nc(-c2ccc(Cl)cc2)c(-c2ccc(C(F)(F)F)cc2)[nH]1 the Decrease (Rattus norvegicus [6]) was 35% and the ED50 (Mus musculus [2]) was > 130 mg/kg.

For [O-][S+](CCC(F)(F)C(F)(F)F)c1nc(-c2ccccc2)c(-c2ccccc2)[nH]1 (configuration not stated), the ED50 (Rattus norvegicus [1]) was > 75 mg/kg and the ED50 (Mus musculus [2]) was > 130 mg/kg.

For COc1ccc(-c2nc([S+](C)[O-])[nH]c2-c2ccc(OC)cc2)cc1 (configuration not stated), the ED50 (Rattus norvegicus [1]) was 6.5 mg/kg and the ED50 (Mus musculus [2]) was > 135 mg/kg.

With [O-][S+](CC(F)(F)C(F)(F)F)c1nc(-c2ccccc2)c(-c2ccccc2)[nH]1 (configuration not stated) the ED50 (Rattus norvegicus [1]) was > 75 mg/kg and the ED50 (Mus musculus [2]) was > 130 mg/kg.

In the case of COc1ccc(-c2nc(SCSC)[nH]c2-c2ccc(OC)cc2)cc1, the Decrease (Rattus norvegicus [7]) is reported as 46% and the ED50 (Mus musculus [2]) is reported as > 130 mg/kg.

O=S(=O)(c1nc(-c2ccccc2)c(-c2ccccc2)[nH]1)C(F)(F)C(F)F showed an ED50 (Rattus norvegicus [1]) of 0.095 mg/kg.

In the case of CS(=O)(=O)c1nc(-c2ccc(Cl)c(Cl)c2)c(-c2ccccc2)[nH]1, the Decrease (Rattus norvegicus [8]) is reported as 59% and the ED50 (Mus musculus [2]) is reported as > 130 mg/kg.

Molecule COc1ccc(-c2nc(S(=O)(=O)C(F)(F)C(F)F)[nH]c2-c2ccc(OC)cc2)cc1 has an ED50 (Rattus norvegicus [1]) of 1.4 mg/kg.

In the case of COc1ccc(-c2nc(SC)[nH]c2-c2ccc(OC)cc2)cc1, the ED50 (Rattus norvegicus [1]) is reported as 4.5 mg/kg and the ED50 (Mus musculus [2]) is reported as > 135 mg/kg.

In the case of O=S(=O)(CCC(F)(F)C(F)(F)F)c1nc(-c2ccccc2)c(-c2ccccc2)[nH]1, the ED50 (Rattus norvegicus [1]) is reported as > 75 mg/kg and the ED50 (Mus musculus [2]) is reported as > 130 mg/kg.

Work on COc1ccc(-c2nc(SC(C)C)[nH]c2-c2ccc(OC)cc2)cc1 yielded a Decrease (Rattus norvegicus [7]) of 38%.

In the case of CS(=O)(=O)c1nc(-c2ccc(C(F)(F)F)cc2)c(-c2ccccc2)[nH]1, the Decrease (Rattus norvegicus [8]) is reported as 32% and the ED50 (Mus musculus [2]) is reported as > 130 mg/kg.

With FC(F)C(F)(F)Sc1nc(-c2ccc(Cl)cc2)c(-c2ccccc2)[nH]1 the ED50 (Mus musculus [2]) was > 130 mg/kg.

With C=CCS(=O)(=O)c1nc(-c2ccc(OC)cc2)c(-c2ccc(OC)cc2)[nH]1 the ED50 (Rattus norvegicus [1]) was 10 mg/kg and the ED50 (Mus musculus [2]) was > 130 mg/kg.

In the case of CSc1nc(-c2ccc(C(F)(F)F)cc2)c(-c2ccccc2)[nH]1, the Decrease (Rattus norvegicus [9]) is reported as 41% and the ED50 (Mus musculus [2]) is reported as > 130 mg/kg.

For CSc1nc(-c2ccc(C(F)(F)F)cc2)c(-c2ccc(C(F)(F)F)cc2)[nH]1, the Decrease (Rattus norvegicus [9]) was 29% and the ED50 (Mus musculus [2]) was > 130 mg/kg.

COc1ccc(-c2[nH]c(S(=O)(=O)C(F)(F)C(F)F)nc2-c2ccccc2Cl)cc1 showed an ED50 (Rattus norvegicus [1]) of 6 mg/kg.

With O=S(=O)(CCC(F)(F)F)c1nc(-c2ccccc2)c(-c2ccccc2)[nH]1 the ED50 (Rattus norvegicus [1]) was > 75 mg/kg and the ED50 (Mus musculus [2]) was > 135 mg/kg.

In the case of CCS(=O)(=O)c1nc(-c2ccccc2)c(-c2ccccc2)[nH]1, the Decrease (Rattus norvegicus [5]) is reported as 32% and the ED50 (Mus musculus [2]) is reported as > 135 mg/kg.

For CSc1nc(-c2cccc(F)c2)c(-c2ccccc2)[nH]1, the ED50 (Rattus norvegicus [1]) was 75 mg/kg and the ED50 (Mus musculus [2]) was > 130 mg/kg.

In the case of [O-][S+](CCC(F)(F)F)c1nc(-c2ccccc2)c(-c2ccccc2)[nH]1 (configuration not stated), the ED50 (Rattus norvegicus [1]) is reported as > 75 mg/kg and the ED50 (Mus musculus [2]) is reported as > 130 mg/kg.

With Cc1ccc(-c2nc(SC(F)(F)C(F)F)[nH]c2-c2ccc(C)cc2)cc1 the ED50 (Rattus norvegicus [1]) was 27 mg/kg and the ED50 (Mus musculus [2]) was > 130 mg/kg.

With C[S+]([O-])c1nc(-c2cccc(Cl)c2)c(-c2ccccc2)[nH]1 (configuration not stated) the Decrease (Rattus norvegicus [3]) was 77% and the ED50 (Mus musculus [2]) was > 130 mg/kg.

CSc1nc(-c2ccc(C)cc2)c(-c2ccc(C)cc2)[nH]1 was tested, and the Decrease (Rattus norvegicus [10]) was 26% and the ED50 (Mus musculus [2]) was > 130 mg/kg.
